15 molecules from ChEMBL document CHEMBL3102828, “Synthesis and antibacterial activity of a series of novel 9-O-acetyl- 4'-substituted 16-membered macrolides derived from josamycin” (2014) can be followed below.

Molecules are shown by their SMILES. ≈ marks a conversion by molar mass, not a printed value. Where only a bound is given, the exact number is not on record here.

Holding throughout (assay type): functional
For assay [1], the system named is Staphylococcus aureus. Kind of assay: Antimicrobial activity against methicillin-sensitive Staphylococcus aureus 15 by broth microdilution method. The procedure, abridged: (§1)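 MICs determined by broth microdilution as recommended by CLSI. Tested against a panel of five S. aureus strains and three S. epidermidis strains. ATCC 29213, 15 and 09–06 are methicillin-sensitive S. aureus. Josamycin served as the reference.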

The subject of assay [2] is Staphylococcus aureus. Kind of assay: Antimicrobial activity against methicillin-resistant Staphylococcus aureus 09-13 by broth microdilution method. The procedure, abridged:
(§2)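 MIC read-out from broth microdilution performed according to CLSI recommendations; each strain was tested in vitro alongside the parent macrolide reference.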

The subject of assay [3] is Staphylococcus aureus. Kind of assay: Antimicrobial activity against methicillin-sensitive Staphylococcus aureus 09-6 by broth microdilution method. The procedure, abridged:
as §1

Assay [4] relates to Staphylococcus epidermidis. Kind of assay: Antimicrobial activity against methicillin-sensitive Staphylococcus epidermidis 09-9 by broth microdilution method. In a few lines: as §1
Assay [5] deals with Staphylococcus epidermidis. Kind of assay: Antimicrobial activity against methicillin-resistant Staphylococcus epidermidis 09-3 by broth microdilution method. In a few lines: as §2
Assay [6] has as its system Staphylococcus aureus. The experiment in a line: Antimicrobial activity against methicillin-resistant Staphylococcus aureus ATCC 33591 by broth microdilution method. The procedure, abridged: as §2
In assay [7] the test system is Staphylococcus epidermidis. Kind of assay: Antimicrobial activity against methicillin-sensitive Staphylococcus epidermidis ATCC 12228 by broth microdilution method. The procedure, abridged:
as §1

Assay [8] concerns Staphylococcus aureus. The experiment in a line: Antimicrobial activity against methicillin-sensitive Staphylococcus aureus ATCC 29213 by broth microdilution method. The procedure, abridged: as §1

In the case of `CO[C@@H]1[C@@H](O[C@@H]2O[C@H](C)[C@@H](O)[C@H](N(C)C)[C@H]2O)[C@@H](CC=O)C[C@@H](C)[C@@H](OC(C)=O)/C=C/C=C/C[C@@H](C)OC(=O)C[C@H]1OC(C)=O`, the MIC against Staphylococcus aureus [1] is 16 µg/mL (≈ 24.9 µM); with Staphylococcus aureus [2] it was more than 32 µg/mL; in the assay with Staphylococcus aureus [3], 16 µg/mL (≈ 24.9 µM); in assay [4], 16 µg/mL (≈ 24.9 µM); in assay [5] it was more than 32 µg/mL; against Staphylococcus aureus [6], more than 32 µg/mL. In addition, the MIC (in assay [7]; with Staphylococcus aureus [8]) was 16 µg/mL (≈ 24.9 µM) each time.
For the molecule `CO[C@@H]1[C@@H](O[C@@H]2O[C@H](C)[C@@H](OC(=O)CC(C)C)[C@H](N(C)C)[C@H]2O)[C@@H](CC=O)C[C@@H](C)[C@@H](OC(C)=O)/C=C/C=C/C[C@@H](C)OC(=O)C[C@H]1OC(C)=O`, the MIC in the assay with Staphylococcus aureus [1] is 8 µg/mL (≈ 11 µM); against Staphylococcus aureus [2], more than 64 µg/mL; in the assay with Staphylococcus aureus [3] it was 8 µg/mL (≈ 11 µM); in assay [4], 8 µg/mL (≈ 11 µM); in assay [5], more than 64 µg/mL; against Staphylococcus aureus [6], more than 64 µg/mL. The minimum inhibitory concentration (MIC) (in assay [7]; in the assay with Staphylococcus aureus [8]) was 8 µg/mL (≈ 11 µM) throughout.
Consider `CO[C@H]1/C=C\C(=O)O[C@H](C)C/C=C/C=C/[C@H](O)[C@H](C)C[C@H](CC=O)[C@@H]1O[C@@H]1O[C@H](C)[C@@H](OC(=O)Nc2ccc(C(F)(F)F)cc2)[C@H](N(C)C)[C@H]1O`, for which the minimal inhibitory concentration (MIC) (in the assay on Staphylococcus aureus [1]; in the assay on Staphylococcus aureus [2]; in the assay with Staphylococcus aureus [3]; in assay [4]; in assay [5]; in the assay with Staphylococcus aureus [6]) was more than 64 µg/mL throughout. The MIC (in assay [7]; against Staphylococcus aureus [8]) was more than 64 µg/mL in each case.
With `CO[C@H]1/C=C\C(=O)O[C@H](C)C/C=C/C=C/[C@H](OC(C)=O)[C@H](C)C[C@H](CC=O)[C@@H]1O[C@@H]1O[C@H](C)[C@@H](O)[C@H](N(C)C)[C@H]1O`, the MIC is more than 64 µg/mL with Staphylococcus aureus [1]; more than 64 µg/mL against Staphylococcus aureus [2]; more than 64 µg/mL in the assay with Staphylococcus aureus [3]; 64 µg/mL (≈ 110 µM) in assay [4]; more than 64 µg/mL in assay [5]; more than 64 µg/mL against Staphylococcus aureus [6]. Further, the MIC in assay [7] was 64 µg/mL (≈ 110 µM); in the assay on Staphylococcus aureus [8], more than 64 µg/mL.
As to `CCCC(=O)O[C@H]1[C@H](N(C)C)[C@@H](O)[C@H](O[C@H]2[C@@H](CC=O)C[C@@H](C)[C@@H](OC(C)=O)/C=C/C=C/C[C@@H](C)OC(=O)C[C@@H](OC(C)=O)[C@@H]2OC)O[C@@H]1C`, the minimum inhibitory concentration (MIC) in the assay on Staphylococcus aureus [1] is 4 µg/mL (≈ 5.62 µM); in the assay on Staphylococcus aureus [2] it was more than 64 µg/mL; with Staphylococcus aureus [3], 4 µg/mL (≈ 5.62 µM); in assay [4], 4 µg/mL (≈ 5.62 µM); in assay [5], more than 64 µg/mL; in the assay on Staphylococcus aureus [6] it was more than 64 µg/mL. Further, the MIC (in assay [7]; against Staphylococcus aureus [8]) was 4 µg/mL (≈ 5.62 µM) in each case.
Turning to `COc1ccc(C(=O)O[C@H]2[C@H](N(C)C)[C@@H](O)[C@H](O[C@H]3[C@@H](CC=O)C[C@@H](C)[C@@H](OC(C)=O)/C=C/C=C/C[C@@H](C)OC(=O)C[C@@H](OC(C)=O)[C@@H]3OC)O[C@@H]2C)cc1`, the minimal inhibitory concentration (MIC) against Staphylococcus aureus [1] is 8 µg/mL (≈ 10.3 µM); in the assay with Staphylococcus aureus [2], more than 64 µg/mL; with Staphylococcus aureus [3] it was 8 µg/mL (≈ 10.3 µM); in assay [4] it was 8 µg/mL (≈ 10.3 µM); in assay [5] it was more than 64 µg/mL; against Staphylococcus aureus [6], more than 64 µg/mL. Besides, the minimum inhibitory concentration (MIC) (in assay [7]; with Staphylococcus aureus [8]) was 8 µg/mL (≈ 10.3 µM) each time.
Take `CO[C@H]1/C=C\C(=O)O[C@H](C)C/C=C/C=C/[C@H](OC(C)=O)[C@H](C)C[C@H](CC=O)[C@@H]1O[C@@H]1O[C@H](C)[C@@H](OC(=O)Nc2ccc(C(F)(F)F)cc2)[C@H](N(C)C)[C@H]1O`: the MIC (against Staphylococcus aureus [1]; in the assay on Staphylococcus aureus [2]; with Staphylococcus aureus [3]; in assay [4]; in assay [5]; against Staphylococcus aureus [6]) was more than 64 µg/mL throughout. Besides, the minimum inhibitory concentration (MIC) (in assay [7]; against Staphylococcus aureus [8]) was more than 64 µg/mL in each case.
With `CO[C@@H]1[C@@H](O[C@@H]2O[C@H](C)[C@@H](OC(=O)/C=C/c3ccccc3)[C@H](N(C)C)[C@H]2O)[C@@H](CC=O)C[C@@H](C)[C@@H](OC(C)=O)/C=C/C=C/C[C@@H](C)OC(=O)C[C@H]1OC(C)=O`, the minimum inhibitory concentration (MIC) in the assay with Staphylococcus aureus [1] is more than 32 µg/mL; in the assay on Staphylococcus aureus [2], more than 32 µg/mL; in the assay on Staphylococcus aureus [3] it was 8 µg/mL (≈ 10.4 µM); in assay [4] it was 4 µg/mL (≈ 5.18 µM); in assay [5] it was more than 32 µg/mL; in the assay with Staphylococcus aureus [6] it was more than 32 µg/mL. Further, the MIC in assay [7] came to 4 µg/mL (≈ 5.18 µM); in the assay with Staphylococcus aureus [8] it was 8 µg/mL (≈ 10.4 µM).
For `CO[C@H]1/C=C\C(=O)O[C@H](C)C/C=C/C=C/[C@H](O)[C@H](C)C[C@H](CC=O)[C@@H]1O[C@@H]1O[C@H](C)[C@@H](O)[C@H](N(C)C)[C@H]1O`, the minimum inhibitory concentration (MIC) (in the assay with Staphylococcus aureus [1]; in the assay with Staphylococcus aureus [2]; with Staphylococcus aureus [3]; in assay [4]; in assay [5]; in the assay with Staphylococcus aureus [6]) was more than 32 µg/mL in each case. The minimum inhibitory concentration (MIC) (in assay [7]; with Staphylococcus aureus [8]) was more than 32 µg/mL in each case.
Regarding `CO[C@@H]1[C@@H](O[C@@H]2O[C@H](C)[C@@H](OC(=O)c3ccc([N+](=O)[O-])cc3)[C@H](N(C)C)[C@H]2O)[C@@H](CC=O)C[C@@H](C)[C@@H](OC(C)=O)/C=C/C=C/C[C@@H](C)OC(=O)C[C@H]1OC(C)=O`, the MIC with Staphylococcus aureus [1] is more than 64 µg/mL; in the assay with Staphylococcus aureus [2] it was more than 64 µg/mL; against Staphylococcus aureus [3], 32 µg/mL (≈ 40.5 µM); in assay [4], 32 µg/mL (≈ 40.5 µM); in assay [5], more than 64 µg/mL; with Staphylococcus aureus [6], more than 64 µg/mL. Further, the MIC (in assay [7]; with Staphylococcus aureus [8]) was 32 µg/mL (≈ 40.5 µM) in each case.
For the molecule `CO[C@@H]1[C@@H](O[C@@H]2O[C@H](C)[C@@H](OC(=O)c3ccccc3)[C@H](N(C)C)[C@H]2O)[C@@H](CC=O)C[C@@H](C)[C@@H](OC(C)=O)/C=C/C=C/C[C@@H](C)OC(=O)C[C@H]1OC(C)=O`, the minimal inhibitory concentration (MIC) was 8 µg/mL (≈ 10.7 µM) in the assay with Staphylococcus aureus [1]; more than 64 µg/mL in the assay with Staphylococcus aureus [2]; 8 µg/mL (≈ 10.7 µM) with Staphylococcus aureus [3]; 8 µg/mL (≈ 10.7 µM) in assay [4]; more than 64 µg/mL in assay [5]; more than 64 µg/mL in the assay with Staphylococcus aureus [6]. The MIC (in assay [7]; in the assay on Staphylococcus aureus [8]) was 8 µg/mL (≈ 10.7 µM) throughout.
As for `CO[C@@H]1[C@@H](O[C@@H]2O[C@H](C)[C@@H](OC(=O)CCc3ccccc3)[C@H](N(C)C)[C@H]2O)[C@@H](CC=O)C[C@@H](C)[C@@H](OC(C)=O)/C=C/C=C/C[C@@H](C)OC(=O)C[C@H]1OC(C)=O`, the MIC is 8 µg/mL (≈ 10.3 µM) in the assay with Staphylococcus aureus [1]; more than 32 µg/mL in the assay with Staphylococcus aureus [2]; 4 µg/mL (≈ 5.17 µM) in the assay with Staphylococcus aureus [3]; 4 µg/mL (≈ 5.17 µM) in assay [4]; more than 32 µg/mL in assay [5]; more than 32 µg/mL in the assay on Staphylococcus aureus [6]. The MIC (in assay [7]; against Staphylococcus aureus [8]) was 4 µg/mL (≈ 5.17 µM) each time.
Turning to `CO[C@@H]1[C@@H](O[C@@H]2O[C@H](C)[C@@H](O[C@H]3C[C@@](C)(O)[C@@H](OC(=O)CC(C)C)[C@H](C)O3)[C@H](N(C)C)[C@H]2O)[C@@H](CC=O)C[C@@H](C)[C@@H](O)/C=C/C=C/C[C@@H](C)OC(=O)C[C@H]1OC(C)=O` [JOSAMYCIN], the MIC in the assay with Staphylococcus aureus [1] is 2 µg/mL (≈ 2.42 µM); in the assay with Staphylococcus aureus [2], 32 µg/mL (≈ 38.6 µM); with Staphylococcus aureus [3], 1 µg/mL (≈ 1.21 µM); in assay [4], 2 µg/mL (≈ 2.42 µM); in assay [5], more than 32 µg/mL; against Staphylococcus aureus [6], more than 32 µg/mL. Besides, the minimum inhibitory concentration (MIC) (in assay [7]; in the assay on Staphylococcus aureus [8]) was 1 µg/mL (≈ 1.21 µM) in each case.
For `CO[C@@H]1[C@@H](O[C@@H]2O[C@H](C)[C@@H](OC(=O)Nc3ccc(C(F)(F)F)cc3)[C@H](N(C)C)[C@H]2O)[C@@H](CC=O)C[C@@H](C)[C@@H](OC(C)=O)/C=C/C=C/C[C@@H](C)OC(=O)C[C@H]1OC(C)=O`, the MIC (in the assay with Staphylococcus aureus [1]; against Staphylococcus aureus [2]; with Staphylococcus aureus [3]; in assay [4]; in assay [5]; in the assay on Staphylococcus aureus [6]) was more than 64 µg/mL each time. Besides, the MIC (in assay [7]; with Staphylococcus aureus [8]) was more than 64 µg/mL throughout.
In the case of `CO[C@@H]1[C@@H](O[C@@H]2O[C@H](C)[C@@H](OC(=O)/C=C/c3ccnc4ccccc34)[C@H](N(C)C)[C@H]2O)[C@@H](CC=O)C[C@@H](C)[C@@H](OC(C)=O)/C=C/C=C/C[C@@H](C)OC(=O)C[C@H]1OC(C)=O`, the MIC in the assay on Staphylococcus aureus [1] is 16 µg/mL (≈ 19.4 µM); in the assay with Staphylococcus aureus [2] it was more than 64 µg/mL; against Staphylococcus aureus [3], 8 µg/mL (≈ 9.72 µM); in assay [4] it was 8 µg/mL (≈ 9.72 µM); in assay [5] it was more than 64 µg/mL; in the assay with Staphylococcus aureus [6], more than 64 µg/mL. Also, the MIC (in assay [7]; against Staphylococcus aureus [8]) was 8 µg/mL (≈ 9.72 µM) each time.
